{"source": "ChEMBL document CHEMBL2440006", "about": "“Mastering tricyclic ring systems for desirable functional cannabinoid activity” (Eur J Med Chem, 2013)", "key": {"Cannabinoid receptor 2 [1]": {"biological_target": "T1, Cannabinoid receptor 2 (Homo sapiens, UniProt P34972)", "T1 sequence (P34972 whole entry)": "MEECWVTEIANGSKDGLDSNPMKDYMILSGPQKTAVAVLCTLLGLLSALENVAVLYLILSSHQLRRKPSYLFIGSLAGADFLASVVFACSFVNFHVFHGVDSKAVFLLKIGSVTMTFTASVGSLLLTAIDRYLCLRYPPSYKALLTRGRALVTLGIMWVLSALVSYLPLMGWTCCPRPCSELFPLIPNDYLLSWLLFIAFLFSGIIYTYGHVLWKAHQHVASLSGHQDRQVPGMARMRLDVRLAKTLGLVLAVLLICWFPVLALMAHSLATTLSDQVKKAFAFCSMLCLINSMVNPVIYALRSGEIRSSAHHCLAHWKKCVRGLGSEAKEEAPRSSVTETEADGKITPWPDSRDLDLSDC", "assay": "Agonist activity at human recombinant CB2 receptor expressed in CHO cells after 1 hr by [35S]GTPgammaS binding assay", "format": "functional, cell-based"}, "Cannabinoid receptor 2 [2]": {"biological_target": "T1, Cannabinoid receptor 2", "assay": "Agonist activity at human recombinant CB2 receptor expressed in CHO cells after 1 hr by [35S]GTPgammaS binding assay relative to CP55940", "format": "functional, cell-based", "procedure,_shortened": "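Membranes from CHO cells expressing hCB1 or hCB2, preincubated at least 15 min on ice with 30 μM GDP solution. GTP-γ-[35S] with WGA-PVT SPA beads. Eight concentrations, 0.001–10 μM, in duplicate. Incubated 1 h at room temperature, centrifuged, then a further 1 h before counting. […] Mean of two determinations.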"}, "Rattus norvegicus": {"test_system": "Rattus norvegicus", "assay": "Antiallodynic activity in ip dosed Sprague-Dawley rat spinal nerve ligation model of neuropathic pain assessed as reduction of tactile allodynia", "format": "functional, organism-based", "procedure,_shortened": "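Male Sprague Dawley rats, 120–150 g. Left L5/L6 spinal nerves ligated under isoflurane; tested three weeks later. Single i.p. bolus, 5–20 mg/kg, in 30% hydroxypropyl-β-cyclodextrin in PBS, prepared within 1 h before injection. Paw withdrawal threshold by von Frey filaments, 50% threshold by up-down method. Seven rats per group. Repeated-measures ANOVA with Dunnett's test vs time 0.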"}, "Cannabinoid receptor 2 [3]": {"biological_target": "T1, Cannabinoid receptor 2", "assay": "Agonist activity at human recombinant […] receptor expressed in CHO cells at 1 uM after 1 hr by [35S]GTPgammaS binding assay", "format": "functional, cell-based"}, "Cannabinoid receptor 2 [4]": {"biological_target": "T1, Cannabinoid receptor 2", "assay": "Antagonist activity at human recombinant […] receptor expressed in CHO cells at 1 uM after 1 hr by [35S]GTPgammaS binding assay", "format": "functional, cell-based"}, "Cannabinoid receptor 2 [5]": {"biological_target": "T1, Cannabinoid receptor 2", "assay": "Induction of human CB2 receptor internalization expressed in HEK293 cells at 10 uM relative to CP55940", "format": "cell-based", "procedure,_shortened": "(§1)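 Cells stably expressing human CB1 or human CB2 receptors, exposed to test compound alone. […] Mean of two determinations.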"}, "[6]": {"biological_target": "Cannabinoid receptor 1 (Homo sapiens) (UniProt P21554)", "sequence (P21554 whole entry)": "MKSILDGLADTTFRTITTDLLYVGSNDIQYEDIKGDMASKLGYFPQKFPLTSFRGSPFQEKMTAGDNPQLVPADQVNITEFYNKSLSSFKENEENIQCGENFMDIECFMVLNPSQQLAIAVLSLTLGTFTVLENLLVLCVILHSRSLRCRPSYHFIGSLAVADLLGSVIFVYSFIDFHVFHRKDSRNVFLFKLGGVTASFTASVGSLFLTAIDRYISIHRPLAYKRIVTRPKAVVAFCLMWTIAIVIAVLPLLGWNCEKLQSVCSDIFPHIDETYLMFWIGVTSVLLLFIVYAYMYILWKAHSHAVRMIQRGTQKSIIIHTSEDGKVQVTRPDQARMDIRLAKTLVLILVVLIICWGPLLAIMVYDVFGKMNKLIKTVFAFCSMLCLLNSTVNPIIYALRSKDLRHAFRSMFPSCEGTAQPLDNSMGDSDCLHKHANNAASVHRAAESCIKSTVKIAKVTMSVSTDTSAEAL", "assay": "Induction of human CB1 receptor internalization expressed in HEK293 cells at 10 uM relative to CP55940", "format": "cell-based", "procedure,_shortened": "as §1"}, "Cannabinoid receptor 2 [7]": {"biological_target": "T1, Cannabinoid receptor 2", "assay": "Displacement of [3H]-CP55940 from human CB2 receptor expressed in HEK293 cells after 1.5 hrs by microbeta liquid scintillation counting analysis", "format": "cell-based", "settings": "read-out: Ki", "procedure,_shortened": "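Membranes from rat brain homogenate (CB1) or HEK293 cells expressing human CB2. GF/B filtration, then scintillation counting. IC50 by three-parameter logistic fit, Ki by Cheng-Prusoff. Three experiments in triplicate.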"}, "Cannabinoid receptor 1": {"biological_target": "Cannabinoid receptor 1 (Rattus norvegicus, UniProt P20272)", "sequence (P20272 whole entry)": "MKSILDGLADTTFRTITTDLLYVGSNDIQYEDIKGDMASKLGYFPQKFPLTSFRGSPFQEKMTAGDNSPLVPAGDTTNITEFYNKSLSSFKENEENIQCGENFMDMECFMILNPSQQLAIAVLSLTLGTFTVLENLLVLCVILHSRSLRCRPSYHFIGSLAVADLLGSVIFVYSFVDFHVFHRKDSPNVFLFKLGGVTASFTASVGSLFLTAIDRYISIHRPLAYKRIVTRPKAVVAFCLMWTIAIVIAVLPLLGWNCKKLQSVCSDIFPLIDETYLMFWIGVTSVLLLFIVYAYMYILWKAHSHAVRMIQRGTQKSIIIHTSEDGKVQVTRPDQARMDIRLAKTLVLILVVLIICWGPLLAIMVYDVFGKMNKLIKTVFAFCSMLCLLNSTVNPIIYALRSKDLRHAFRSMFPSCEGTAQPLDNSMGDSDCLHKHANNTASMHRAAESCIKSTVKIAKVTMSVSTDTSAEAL", "assay": "Displacement of [3H]-CP55940 from CB1 receptor in rat brain homogenate after 1.5 hrs by microbeta liquid scintillation counting analysis", "format": "tissue-based", "settings": "read-out: Ki", "procedure,_shortened": "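Membranes from rat brain homogenate (CB1) or HEK293 cells expressing human CB2. […] GF/B filtration, then scintillation counting. […] IC50 by three-parameter logistic fit, Ki by Cheng-Prusoff. Three experiments in triplicate.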"}, "[8]": {"assay": "Selectivity ratio of Ki for rat CB1 receptor to Ki for human CB2 receptor"}}, "note": "Calls of active or inactive are those of the source."}
{"smiles": "CS(=O)(=O)NCCCn1c2ccccc2c2cc(C(=O)N3CCCCC3)ccc21", "values": [{"measurement": "EC50", "setting": "Cannabinoid receptor 2 [1]", "result": 7.3, "unit": "nM"}, {"measurement": "Emax", "setting": "Cannabinoid receptor 2 [2]", "result": 59.6, "unit": "%"}, {"measurement": "Activity", "setting": "Rattus norvegicus", "result": "Dose-dependent effect"}, {"measurement": "Activity", "setting": "Cannabinoid receptor 2 [3]", "result": "inactive"}, {"measurement": "Activity", "setting": "Cannabinoid receptor 2 [4]", "result": "inactive"}, {"measurement": "Activity", "setting": "Cannabinoid receptor 2 [5]", "result": 116, "unit": "%"}, {"measurement": "Activity", "setting": "[6]", "result": 54.1, "unit": "%"}, {"measurement": "Ki", "setting": "Cannabinoid receptor 2 [7]", "result": 62, "unit": "nM"}, {"measurement": "Ki", "setting": "Cannabinoid receptor 1", "result": 1470, "unit": "nM"}, {"measurement": "Ratio Ki", "setting": "[8]", "result": 23.7}]}
